Assay results collected from several papers.
Target: Dual specificity mitogen-activated protein kinase kinase 5 (MAP2K5, Homo sapiens, UniProt Q13163)
Sequence (Q13163 1-448, as in one of the studies): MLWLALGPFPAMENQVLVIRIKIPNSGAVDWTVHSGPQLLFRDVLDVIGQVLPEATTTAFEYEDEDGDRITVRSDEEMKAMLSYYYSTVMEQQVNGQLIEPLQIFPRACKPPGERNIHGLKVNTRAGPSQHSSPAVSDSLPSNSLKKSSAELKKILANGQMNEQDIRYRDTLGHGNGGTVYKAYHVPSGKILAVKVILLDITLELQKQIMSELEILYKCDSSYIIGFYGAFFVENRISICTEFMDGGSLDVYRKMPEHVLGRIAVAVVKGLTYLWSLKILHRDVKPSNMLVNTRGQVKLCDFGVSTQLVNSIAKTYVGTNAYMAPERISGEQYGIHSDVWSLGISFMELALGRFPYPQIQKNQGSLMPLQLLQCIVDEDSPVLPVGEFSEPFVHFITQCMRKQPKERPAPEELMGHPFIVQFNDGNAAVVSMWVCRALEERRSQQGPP

SMILES | test | setting | remaining binding [%]
Nc1ncc2c(n1)-c1c([nH]c3ccc(C#CC4CC4)cc13)CCCC2 | binding, competition with immobilised ligand | 1 µM | 21
C[C@H]1CCN(c2nccc(-c3cnn4ncccc34)n2)C1 | binding | 1 µM | 81
O=C1NC(c2ccccn2)Sc2ccccc21 (stereo not shown) | cell-free assay, competition with immobilised ligand | 1 µM | 87
c1cnn2ncc(-c3ccnc(N4CCC45COC5)n3)c2c1 | binding | 1 µM | 30
O=C(c1ccc(Nc2ncc(Cl)c(-c3ccc(Cl)s3)n2)cc1)N1CCC(N2CCCC2)CC1 | binding, competition with immobilised ligand | 1 µM | 0.85
CCN1CCN(Cc2ccc(C(=O)Nc3ccc(C)c(Oc4ccc5c(c4)CC(=O)N5)c3)cc2C(F)(F)F)CC1 | binding, competition with immobilised ligand | 1 µM | 100
COc1ccc2c(O[C@@H]3C[C@H]4C(=O)N[C@]5(C(=O)O)CC5/C=C\CCCCC[C@H](NC(=O)OC5CCCC5)C(=O)N4C3)cc(-c3csc(NC(=O)C(C)C)n3)nc2c1C (stereo partly shown) | cell-free assay, competition with immobilised ligand | 1 µM | 71
CNC(=O)[C@@H]1CC[C@@H](n2c(-c3ccc4cnccc4c3)nc3ccc(C(=O)NCc4cccc(C(N)=O)c4)cc32)C1 | binding, competition with immobilised ligand | 1 µM | 53
O=C(NCCCN1CCOCC1)c1ccc(Nc2ncc(Cl)c(-c3ccc(Cl)s3)n2)cc1 | binding, competition with immobilised ligand | 1 µM | 6.9
Cc1cnn2ncc(-c3ccnc(N(C)C)n3)c2c1 | binding | 1 µM | 78
Cc1noc([C@H]2C[C@@H](c3ccc(C(F)(F)F)cc3)CN(C(=O)N3CCS(=O)(=O)C3)C2)n1 | cell-free assay, competition with immobilised ligand | 1 µM | 78
CN(CCCC(F)(F)F)c1nccc(-c2cnn3ncccc23)n1 | binding | 1 µM | 100
Cc1c[nH]c2nccc(Oc3c(F)cc(Nc4cc(Cl)nc(N)n4)cc3F)c12 | cell-free assay, competition with immobilised ligand | 0.1 µM | 82
COc1ccnn2ncc(-c3ccnc(N(C)C)n3)c12 | binding | 1 µM | 76
CCCCN(CCCC)C(=O)CN1C[C@H](c2cc(OC)c3c(c2)OCO3)[C@@H](C(=O)O)[C@@H]1CC(C)(C)CCC | cell-free assay, competition with immobilised ligand | 1 µM | 100
Cc1cnc(Nc2ccc(C(=O)N3CCC(N4CCCC4)CC3)cc2)nc1-c1cc2ccccc2s1 | binding, competition with immobilised ligand | 1 µM | 0.4
C=CC(=O)N1CCC(C(=O)NCC(=O)N2CCN(c3nc(-c4cnc(N)nc4C(F)F)nc(N4CCOCC4)n3)CC2)CC1 | binding, competition with immobilised ligand | 1 µM | 77
O=C(NCC1CCOCC1)c1n[nH]cc1NC(=O)c1c(F)cccc1F | binding, competition with immobilised ligand | 1 µM | 68
CC(=O)C1=C(C)N(c2cccc(C(F)(F)F)c2)C(=O)N[C@@H]1c1ccc(C#N)nc1 | cell-free assay, competition with immobilised ligand | 1 µM | 100
C[C@@H](c1ccc(-n2cnc3c(N)ncnc32)cc1)N1CCc2nn(C)c(Cc3ccccc3)c2C1=O | binding, competition with immobilised ligand | 0.1 µM | 40
N[C@@H]1CCN(c2nccc(-c3cnn4ncccc34)n2)C1 | binding | 1 µM | 97
N#Cc1ccc(Nc2ccc3[nH]c(=O)[nH]c3c2)c(Cl)c1 | cell-free assay, competition with immobilised ligand | 1 µM | 100
